According to ChEMBL document CHEMBL1151950, “Antioxidant phenylethanoid glycosides and a neolignan from Jacaranda caucana” (J Nat Prod, 2009):

Assays:
[1] = Antioxidant activity assessed as protection against peroxyl radical-induced alkaline phosphatase activity loss by microplate assay; type: functional
How it was run: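 Pure compounds were tested in the microplate alkaline phosphatase (ALP) oxidation-protection assay. The reported value is EC50, the antioxidant concentration that protects ALP by 50% from peroxyl radical-induced loss of activity.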

[2] = DPPH radical scavenging activity assessed as ratio of antioxidant concentration to drug level causing 50% decrease in DPPH level at steady state by microplate assay

C[C@@H]1O[C@@H](O[C@@H]2[C@@H](O)[C@H](OCCc3ccc(O)c(O)c3)O[C@H](COC(=O)C[C@]3(O)CC[C@@H](O)CC3)[C@H]2OC(=O)/C=C/c2ccc(O)c(O)c2)[C@H](O)[C@H](O)[C@H]1O
EC50 [1]: 1270 nM | Ratio [2]: 0.098

C[C@@H]1O[C@@H](O[C@@H]2[C@@H](O)[C@H](OCCc3ccc(O)c(O)c3)O[C@H](COC(=O)CC3(O)CCC(=O)CC3)[C@H]2OC(=O)/C=C/c2ccc(O)c(O)c2)[C@H](O)[C@H](O)[C@H]1O
EC50 [1]: 1270 nM | Ratio [2]: 0.079

COc1cc([C@H]2Oc3c(OC)cc([C@@H](O)[C@@H](O)CO)cc3[C@@H]2CO)ccc1O[C@@H]1O[C@@H](C)[C@H](O)[C@@H](O)[C@H]1O
EC50 [1]: 9070 nM | Ratio [2]: 1.84

C[C@@H]1O[C@@H](O[C@@H]2[C@@H](O)[C@H](OCCc3ccc(O)c(O)c3)O[C@H](CO)[C@H]2OC(=O)/C=C/c2ccc(O)c(O)c2)[C@H](O)[C@H](O)[C@H]1O [ACETOSIDE]
EC50 [1]: 1040 nM | Ratio [2]: 0.078

C[C@@H]1O[C@@H](O[C@@H]2[C@@H](O)[C@H](OCCc3ccc(O)c(O)c3)O[C@H](COC(=O)/C=C/c3ccc(O)c(O)c3)[C@H]2O)[C@H](O)[C@H](O)[C@H]1O [ISOACTEOSIDE]
EC50 [1]: 1200 nM | Ratio [2]: 0.07

COc1ccc(CCO[C@@H]2O[C@H](CO)[C@@H](OC(=O)/C=C/c3ccc(O)c(O)c3)[C@H](O[C@@H]3O[C@@H](C)[C@H](O)[C@@H](O)[C@H]3O)[C@H]2O)cc1O [JIONOSIDE D]
EC50 [1]: 1100 nM | Ratio [2]: 0.17

COc1ccc(CCO[C@@H]2O[C@H](CO)[C@@H](OC(=O)/C=C/c3ccc(O)c(OC)c3)[C@H](O[C@@H]3O[C@@H](C)[C@H](O)[C@@H](O)[C@H]3O)[C@H]2O)cc1O [MARTYNOSIDE A]
EC50 [1]: 2420 nM | Ratio [2]: 0.38

O=C(O)c1ccc(O)c(O)c1 [PROTOCATECHUIC ACID]
EC50 [1]: 2560 nM | Ratio [2]: 0.23

O=c1c(O)c(-c2ccc(O)c(O)c2)oc2cc(O)cc(O)c12 [QUERCETIN]
EC50 [1]: 1000 nM | Ratio [2]: 0.09
